# In publication PMC4327868 (Chemical research in toxicology, 2013):
# Key:
# Assay type in all cases: cell-based
# [1] = system: PC6-3 cells; test: Cytotoxicity by lactate dehydrogenase; settings: 4 h, even at high concentrations (900 μM)
# [2] = system: PC6-3 cells; test: Extracellular dopamine metabolites; settings: 300 μM
# In short: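 NGF-differentiated PC6-3 cells were given test compound (0, 10, 25, 50, 100 or 300 μM; 0.6% DMSO) in HEPES-buffered saline, pH 7.4. Extracellular aliquots taken at 0, 1 and 4 h went into 5% perchloric acid and were centrifuged. DOPAL, DOPAC and DOPET were run on isocratic C18 HPLC (0.1% TFA, 6% ACN), read at 202/280 nm, and quantified against standard curves. Mean ± SD, n = 3.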
# [3] = system: PC6-3 cells; test: DA-supplemented dopamine metabolism; settings: 10 μM dieldrin, cells spiked with 100 μM DA 15 min prior, 4 h, vs control
# In short: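 PC6-3 cells seeded at 6 × 10^4 cells/well, NGF-differentiated (50 ng/mL, 4 days), and given 100 μM DA 15 min before 4 h exposure to test compound (10, 30, 100 or 300 μM) in HEPES-buffered saline. Extracellular DOPAL was measured by capillary C18 HPLC with photodiode-array detection and quantified against a standard curve. Reported as % control; mean ± SEM, n = 3 or 4.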
smiles,measurement,setting,value
ClC1=C(Cl)C2(Cl)C3C4CC(C5OC45)C3C1(Cl)C2(Cl)Cl (stereo not drawn) [endrin],cytotoxicity (LDH release),[1],no cytotoxicity
"ClC1=C(Cl)C2(Cl)C3CC4OC4CC3C1(Cl)C2(Cl)Cl (stereo not drawn) [desmethylene dieldrin, 1,8,9,10,11,11-Hexachloro-4,5-epoxy-2,3-7,6-endotricyclo[6.2.1.0^2,7]undec-9-ene]",increase of extracellular DOPAL concentration,[2],10 fold
ClC1=C(Cl)[C@]2(Cl)[C@@H]3[C@@H]4C[C@@H]([C@H]5O[C@@H]45)[C@@H]3[C@@]1(Cl)C2(Cl)Cl [dieldrin],increase in extracellular DOPAL levels,[3],~200%
